Bioassay records (PubChem BioAssay)
The list is not random: actives were taken first. Their share in the collection is about 4%.
hERG rescue = hERG rescue from dofetilide block, primary screen, cell-based, CHO-hERG, FluxOR thallium flux, dofetilide IC70. 0.51% of 310,000 active. activation (rescue from dofetilide block), less the hit threshold, % at 10 µM. dofetilide IC70 present. Voltage-gated inwardly rectifying potassium channel KCNH2 (Homo sapiens), Q12809. AID 1511, 2009;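 active means activation above the mean of controls blocked by dofetilide plus 5 SD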;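 further: thallium influx through hERG after potassium depolarization seen as dye fluorescence rise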
KCNK9 inh = KCNK9 potassium channel inhibitors, primary screen, HEK293 cells, thallium flux; AID 488922, 2010; 1.2% of 310,000 active; Potassium channel subfamily K member 9 (Homo sapiens), Q9NPC2; B-score at 10 µM; FluxOR thallium flux fluorescence; stronger effect = lower value;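 active means ratio B-score over 3 SD below the library mean, with starting fluorescence within 5 SD of its mean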;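 further: negative B-score means less thallium flux so channel inhibition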
PHOSPHO1 block = PubChem AID 1565; Phosphoethanolamine/phosphocholine phosphatase (Homo sapiens), Q8TCT1; recombinant PHOSPHO1, absorbance phosphatase assay; inhibition, % at 13.3 µM; 1.1% of 290,000 active; in the data active means inhibition above about 60%
KCNQ1 pot = potentiators or activators of KCNQ1 channel, primary screen, cell-based, thallium flux, high-throughput; Potassium voltage-gated channel subfamily KQT member 1 (Homo sapiens), P51787; CHO-K1 KCNQ1, thallium flux FluxOR fluorescence; stronger effect = higher value; B-score at 10 µM; 0.35% of 310,000 active; AID 2648, 2010;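 active means fluorescence ratio B-score, a plate-corrected score, at least three library SD, with initial intensity B-score within 5 SD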
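Doses: Single concentration per compound, DMSO matched to controls | Test system: KCNQ1-transfected CHO-K1 cells | Timing: 90 min dye loading and 20 min compound exposure, both at room temperature | Measured by: Kinetic FluxOR thallium fluorescence, 10-s 1-Hz baseline, 110-s post-stimulus read | Medium: Assay buffer with matched DMSO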
KCNQ1 inh = inhibitors of human KCNQ1 channel, primary screen, cell-based, thallium flux, high-throughput | Potassium voltage-gated channel subfamily KQT member 1 (Homo sapiens), P51787 | CHO-K1 KCNQ1, FluxOR thallium flux fluorescence; stronger effect = higher value | B-score at 10 µM | 1.3% of 310,000 active;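 active means compounds whose thallium flux B-score, printed positive for inhibition, exceeds three library SD while starting fluorescence stays within three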;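 further: channel opened by potassium depolarization with thallium stimulus after 20 min compound exposure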
KCNK3 block = human KCNK3 channel inhibitors, primary screen, CHO cells, FluxOR thallium flux, B-score; AID 602410, 2012; B-score at 10 µM; Potassium channel subfamily K member 3 (Homo sapiens), O14649; FluxOR fluorescence; stronger effect = lower value; 0.84% of 340,000 active;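 active means B-score under library mean minus 4 SD, starting fluorescence ratio at most library mean plus 5 SD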;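 further: more negative B-score means stronger inhibition of thallium flux through KCNK3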
KCNK9 inh conf = KCNK9 potassium channel inhibitors, confirmation, HEK293 cells, thallium flux, duplicate; shares compounds with KCNK9 inh; FluxOR thallium flux fluorescence; inhibition, % at 10 µM; 43% of 4,900 active;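 active means thallium signal inhibited by more than 5 SD of the compound-free buffer control wells, on both duplicate plates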;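 further: 0% = assay buffer control wells without compound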
Kir2-1 spec = mouse Kir2.1 channel inhibition, confirmation, selectivity assay for KCNK9 modulator project, cell-based, HEK293, thallium flux; Kir2.1 cells, FluxOR thallium flux fluorescence; AID 492993, 2010; 4% of 4,900 active; shares compounds with KCNK9 inh; inhibition, % at 10 µM;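 active means thallium signal drop more than 5 SD beyond the mean of the no-compound control wells, seen in both duplicate plates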;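 further: signal is fluorescence rise after thallium addition divided by baseline fluorescence; plate controls were assay buffer only for no effect and full block by chlorpromazine control for full effect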
KCNK9 uninduced = thallium flux in non-induced HEK293 cells, confirmation, counter-screen for KCNK9 inhibitor project, cell-based, second counter screen, non-induced KCNK9-HEK293 | shares compounds with KCNK9 inh | FluxOR thallium flux | inhibition, % at 10 µM | 40% of 4,900 active;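 active means thallium signal drop beyond 5 SD of the untreated control mean, on both duplicate plates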;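 further: plate controls were buffer only IC0 wells for no effect and SID17386958 at its maximal inhibitory level for full effect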
* = called active by the depositor; i = inactive; x = not tested or not shown.

SMILES	hERG rescue	KCNK9 inh	PHOSPHO1 block	KCNQ1 pot	KCNQ1 inh	KCNK3 block	KCNK9 inh conf	Kir2-1 spec	KCNK9 uninduced
Cc1cc(C)cc(-n2cccc2/C=C2/C(=N)N3C(=NC2=O)SN=C3S(C)(=O)=O)c1	-19	i	8	i	10*	i	i	i	i
CCn1c(CCCOc2ccc(Cl)cc2Cl)nnc1SCC(=O)Nc1cc(F)ccc1C	-6	-9.7*	-9	i	i	i	58%*	i	30%*
CN(CC(=O)NCCc1ccccc1)CC(=O)Nc1cccc(F)c1	x	x	x	x	x	i	x	x	x
O=S(=O)(c1ccccc1)N1CCNc2ccccc21	x	x	x	x	x	i	x	x	x
O=C(NCc1ccco1)c1cc(S(=O)(=O)N2CCCc3ccccc32)ccc1Cl	-11	i	-7	i	i	i	i	i	i
CN(CCCC1CCCC1)C(=O)c1cc(COc2c(F)cccc2F)on1	-8	i	22	i	i	i	i	i	22%*
CCn1nc(C(=O)N[C@@H](CCSC)c2nc3ccccc3[nH]2)c2ccccc2c1=O	-18	i	0	i	i	i	x	x	x
CC(C)CC(C(=O)NC1CCCC1)N(Cc1cccs1)C(=O)c1snc(C(N)=O)c1N (configuration not stated)	-32	i	-1	i	i	i	x	x	x
O=C(Cc1cn(Cc2cccc(Cl)c2)c2ccccc12)N1CCCCCC1	-11	-11*	-9	i	i	i	54%*	36%*	38%*
Cc1cc(C)cc(C(=O)NC(CC(N)=O)c2ccc(N3CCC(Cc4ccccc4)CC3)c([N+](=O)[O-])c2)c1 (configuration not stated)	-5	-13*	4	i	i	i	53%*	i	36%*
CS(=O)(=O)c1cccc(C(=O)Nc2cccc(S(=O)(=O)N3CCCC3)c2)c1	x	x	x	x	x	i	x	x	x
COc1ccc(C(=O)NCc2cccnc2)cc1C(=O)NCc1cccnc1	x	x	x	x	x	i	x	x	x
CCCCNC(=O)c1c(CSc2ccc(Cl)cc2)noc1C(=O)NCc1ccccc1	-13	i	x	i	i	i	i	i	i
COc1ccc(Cl)cc1NC(=O)CN(C)C(=O)c1cc2ccccc2cc1O	-21	i	x	i	i	i	x	x	x
CCCc1nnc(NC(=O)CCC(=O)N2CCN(Cc3ccc(C)cc3C)CC2)s1	-5	i	24	i	i	i	x	x	x
COc1ccc(/C=C/c2nc3ccccc3n2Cc2ccc(OC)c(OC)c2)cc1	-3	-8.1*	-12	i	i	i	58%*	i	33%*
COc1ccccc1C(=O)N/C(=C/c1ccco1)C(=O)Nc1cccc(C(=O)O)c1	-2	i	2	i	i	i	x	x	x
CC(C)NC(=O)c1c(CSc2ccc(Cl)cc2)noc1C(=O)NCc1ccccc1	-14	i	x	i	i	i	i	i	i
CCC(C(=O)N1CCN(c2cccc(Cl)c2)CC1)c1ccccc1 (configuration not stated)	-8	-11*	55	i	i	-11*	50%*	i	32%*
Cc1nc(N[C@@H](Cc2ccccc2)C(=O)O)c2oc3ccccc3c2n1	-4	i	20	i	i	i	x	x	x
COCCNC(=O)c1cn(C(C)c2ccccc2F)nn1 (configuration not stated)	-14	i	35	i	i	x	x	x	x
CCn1c(C(=O)N2CCc3ccccc3C2)cc2sccc21	-11	i	3	i	i	i	i	i	i
O=C(C1=C[C@H](c2ccc(Br)cc2)C[C@H](OCCCCO)O1)N1CCN(Cc2ccccc2)CC1	-6	i	24	i	i	i	i	i	i
Clc1ccc(OCCOCCN2CCCCC2)c(Br)c1	-14	i	7	i	i	i	x	x	x
CCn1nnnc1SCC(=O)Nc1cc(OC)cc(OC)c1	-3	i	0	i	i	i	x	x	x
SMILES	hERG rescue	KCNK9 inh	PHOSPHO1 block	KCNQ1 pot	KCNQ1 inh	KCNK3 block	KCNK9 inh conf	Kir2-1 spec	KCNK9 uninduced
Nn1cnc2c([nH]c3ccccc32)c1=O	-4	i	-3	i	i	i	x	x	x
O=C(c1sc2ccccc2c1Cl)N1CCN(c2ccccc2F)CC1	-7	i	-21	i	i	i	i	i	i
O=C(c1ccccc1)c1cccc(NC(=O)c2ccco2)c1	-15	i	-19	i	i	i	x	x	x
CCOC(=O)C1CCN(Cc2cc(C(C)(C)C)c(O)c(C(C)(C)C)c2)CC1	-11	i	32	i	i	i	i	i	i
O=C(COc1ccccc1)Nc1nnc(-c2ccc3c(c2)CCCC3)o1	-17	i	-2	i	i	i	x	x	x
CC(C)NC(=O)CCn1nc(-c2ccc(Cl)cc2)c2ccccc2c1=O	-4	i	50	i	i	i	x	x	x
COc1ccccc1NC(=S)NC(C)C(c1cccs1)N1CCOCC1 (configuration not stated)	-10	i	-6	i	i	i	x	x	x
O=c1c2c(ncn2C2CCCC2)n(Cc2ccccc2)c(=O)n1CCOc1ccccc1	-2	i	-6	i	i	i	i	i	i
C/C(=N\NC(=O)COc1ccc(C(C)(C)C)cc1)c1cc2ccccc2o1	-3	i	9	i	i	i	i	i	i
Cc1ccccc1NC(=O)C1CCC(=O)N1 (configuration not stated)	-11	i	25	i	i	i	x	x	x
